Source: ChEMBL document CHEMBL1165965, “Synthesis and structure-activity relationships of 1,2,3,4-tetrahydropyrido[2,3-b]pyrazines as potent and selective inhibitors of the anaplastic lymphoma kinase” (Bioorg Med Chem, 2010)

Assays:
[1] = target: Cyclin-dependent kinase 17 (Homo sapiens) (UniProt Q00537); experiment: Inhibition of PCTK2 at 1 uM
[2] = target: Serine/threonine-protein kinase N1 (Homo sapiens) (UniProt Q16512); experiment: Inhibition of PKN1 at 1 uM
[3] = target: T1, cGMP-dependent protein kinase 1 (Homo sapiens) (UniProt Q13976); experiment: Inhibition of PRKG1 at 1 uM
T1 sequence (whole entry): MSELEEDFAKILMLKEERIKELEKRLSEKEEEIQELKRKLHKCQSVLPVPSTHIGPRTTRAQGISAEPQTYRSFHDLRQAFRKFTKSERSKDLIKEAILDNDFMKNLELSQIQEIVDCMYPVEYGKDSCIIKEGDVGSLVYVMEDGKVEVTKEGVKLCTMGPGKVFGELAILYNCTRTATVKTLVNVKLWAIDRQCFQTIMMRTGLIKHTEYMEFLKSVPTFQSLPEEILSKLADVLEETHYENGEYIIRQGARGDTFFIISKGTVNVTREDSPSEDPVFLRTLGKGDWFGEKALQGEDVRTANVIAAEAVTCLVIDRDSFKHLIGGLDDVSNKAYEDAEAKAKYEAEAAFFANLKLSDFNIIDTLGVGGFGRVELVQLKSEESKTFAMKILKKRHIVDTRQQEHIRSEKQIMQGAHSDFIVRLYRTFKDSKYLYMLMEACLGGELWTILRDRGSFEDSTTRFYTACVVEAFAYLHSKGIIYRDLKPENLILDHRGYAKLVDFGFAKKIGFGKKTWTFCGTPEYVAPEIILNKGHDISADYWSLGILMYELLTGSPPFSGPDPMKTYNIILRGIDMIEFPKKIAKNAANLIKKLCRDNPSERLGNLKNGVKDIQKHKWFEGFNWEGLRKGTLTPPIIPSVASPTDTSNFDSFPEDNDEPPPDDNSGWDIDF

[4] = target: T2, Mitogen-activated protein kinase kinase kinase 19 (Homo sapiens) (UniProt Q56UN5); experiment: Inhibition of YSK4 at 1 uM
T2 sequence (whole entry): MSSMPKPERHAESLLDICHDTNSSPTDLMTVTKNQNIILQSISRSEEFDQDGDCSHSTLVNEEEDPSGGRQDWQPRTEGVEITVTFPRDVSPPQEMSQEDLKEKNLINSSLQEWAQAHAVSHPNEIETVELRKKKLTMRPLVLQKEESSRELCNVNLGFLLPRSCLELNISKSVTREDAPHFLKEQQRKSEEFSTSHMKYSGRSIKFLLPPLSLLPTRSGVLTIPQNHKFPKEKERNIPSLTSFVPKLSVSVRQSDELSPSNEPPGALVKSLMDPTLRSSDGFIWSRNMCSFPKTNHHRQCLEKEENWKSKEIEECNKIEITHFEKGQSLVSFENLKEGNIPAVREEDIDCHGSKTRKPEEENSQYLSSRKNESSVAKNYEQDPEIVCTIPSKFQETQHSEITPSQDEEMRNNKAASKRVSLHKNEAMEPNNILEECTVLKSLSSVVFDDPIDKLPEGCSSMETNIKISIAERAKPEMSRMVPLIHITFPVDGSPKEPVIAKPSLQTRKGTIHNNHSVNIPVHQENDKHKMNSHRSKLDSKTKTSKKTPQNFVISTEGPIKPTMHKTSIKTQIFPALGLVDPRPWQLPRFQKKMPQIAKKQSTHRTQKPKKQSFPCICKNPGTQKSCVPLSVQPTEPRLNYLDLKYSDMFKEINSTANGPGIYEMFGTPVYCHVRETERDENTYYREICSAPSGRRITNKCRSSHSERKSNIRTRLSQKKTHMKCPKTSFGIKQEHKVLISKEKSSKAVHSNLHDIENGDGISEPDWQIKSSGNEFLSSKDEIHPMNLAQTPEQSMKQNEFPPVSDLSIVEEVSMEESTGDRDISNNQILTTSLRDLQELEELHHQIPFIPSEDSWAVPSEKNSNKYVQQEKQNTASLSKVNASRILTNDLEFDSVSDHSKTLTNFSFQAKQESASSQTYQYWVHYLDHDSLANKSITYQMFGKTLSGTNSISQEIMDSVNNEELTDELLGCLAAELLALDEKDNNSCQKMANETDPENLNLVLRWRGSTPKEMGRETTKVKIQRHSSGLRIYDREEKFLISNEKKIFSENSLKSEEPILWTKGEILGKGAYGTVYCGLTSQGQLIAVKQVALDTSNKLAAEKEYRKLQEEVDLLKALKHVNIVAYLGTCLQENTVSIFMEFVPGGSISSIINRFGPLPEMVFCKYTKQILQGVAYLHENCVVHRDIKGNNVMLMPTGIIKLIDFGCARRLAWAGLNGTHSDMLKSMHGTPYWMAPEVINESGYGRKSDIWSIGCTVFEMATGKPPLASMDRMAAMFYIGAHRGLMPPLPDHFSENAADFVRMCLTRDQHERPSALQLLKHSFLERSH

[5] = target: T3, NUAK family SNF1-like kinase 1 (Homo sapiens) (UniProt O60285); experiment: Inhibition of ARK5 at 1 uM
T3 sequence (whole entry): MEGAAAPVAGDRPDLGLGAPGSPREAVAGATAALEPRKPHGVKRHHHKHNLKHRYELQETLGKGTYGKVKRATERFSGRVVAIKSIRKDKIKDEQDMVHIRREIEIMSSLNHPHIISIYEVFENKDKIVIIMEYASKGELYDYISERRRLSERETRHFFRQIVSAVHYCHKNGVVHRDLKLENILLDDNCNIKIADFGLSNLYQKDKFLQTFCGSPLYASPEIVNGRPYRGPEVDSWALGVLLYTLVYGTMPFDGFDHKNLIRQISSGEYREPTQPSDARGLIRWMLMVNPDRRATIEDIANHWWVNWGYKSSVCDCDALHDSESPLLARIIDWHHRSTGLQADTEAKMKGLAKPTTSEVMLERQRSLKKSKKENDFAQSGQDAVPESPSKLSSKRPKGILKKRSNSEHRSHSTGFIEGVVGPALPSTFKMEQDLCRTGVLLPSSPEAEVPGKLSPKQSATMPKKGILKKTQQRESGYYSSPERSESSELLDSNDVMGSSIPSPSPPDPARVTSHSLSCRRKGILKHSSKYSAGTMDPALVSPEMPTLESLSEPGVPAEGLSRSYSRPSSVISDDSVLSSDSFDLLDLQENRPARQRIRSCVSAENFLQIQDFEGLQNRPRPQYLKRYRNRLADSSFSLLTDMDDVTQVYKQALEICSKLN

[6] = target: Mitogen-activated protein kinase 1 (Homo sapiens) (UniProt P28482); experiment: Inhibition of ERK2 at 1 uM
Summary of the method: (§1)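 Single-concentration screen using Ambit Bioscience KINOMEscan technology across a panel of 250–400 kinases. Per-kinase inhibition from this screen was summarized as S(90), the fraction of kinases inhibited by more than 90%.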

[7] = target: Fibroblast growth factor receptor 2 (Homo sapiens) (UniProt P21802); experiment: Inhibition of FGFR2 at 1 uM; summary of the method: as §1
Chain of Fibroblast growth factor receptor 2 (Homo sapiens) (P21802 22-821 limits assumed): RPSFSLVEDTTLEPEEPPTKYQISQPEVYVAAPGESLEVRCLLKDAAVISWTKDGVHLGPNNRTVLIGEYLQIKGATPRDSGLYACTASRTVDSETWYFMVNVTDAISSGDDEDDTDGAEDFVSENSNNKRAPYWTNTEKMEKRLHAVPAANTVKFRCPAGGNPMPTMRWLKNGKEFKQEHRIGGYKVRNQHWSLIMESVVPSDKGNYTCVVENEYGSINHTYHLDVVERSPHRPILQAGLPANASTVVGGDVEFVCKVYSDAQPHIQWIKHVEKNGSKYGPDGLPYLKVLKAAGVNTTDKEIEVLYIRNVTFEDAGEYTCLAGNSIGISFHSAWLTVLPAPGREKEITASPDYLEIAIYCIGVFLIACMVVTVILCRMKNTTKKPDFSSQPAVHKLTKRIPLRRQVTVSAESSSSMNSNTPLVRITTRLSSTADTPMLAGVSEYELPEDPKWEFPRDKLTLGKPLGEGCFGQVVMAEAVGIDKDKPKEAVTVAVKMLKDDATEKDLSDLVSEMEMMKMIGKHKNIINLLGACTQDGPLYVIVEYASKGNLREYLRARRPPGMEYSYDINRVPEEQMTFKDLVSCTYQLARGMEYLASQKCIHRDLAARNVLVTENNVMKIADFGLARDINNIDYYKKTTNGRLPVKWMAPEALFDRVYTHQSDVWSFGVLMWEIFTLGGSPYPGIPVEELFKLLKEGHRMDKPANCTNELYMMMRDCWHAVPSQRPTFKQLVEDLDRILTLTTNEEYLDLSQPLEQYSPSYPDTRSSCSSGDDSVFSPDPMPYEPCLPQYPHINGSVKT

Chain of Cyclin-dependent kinase 17 (Homo sapiens) (Q00537 whole entry, looked up): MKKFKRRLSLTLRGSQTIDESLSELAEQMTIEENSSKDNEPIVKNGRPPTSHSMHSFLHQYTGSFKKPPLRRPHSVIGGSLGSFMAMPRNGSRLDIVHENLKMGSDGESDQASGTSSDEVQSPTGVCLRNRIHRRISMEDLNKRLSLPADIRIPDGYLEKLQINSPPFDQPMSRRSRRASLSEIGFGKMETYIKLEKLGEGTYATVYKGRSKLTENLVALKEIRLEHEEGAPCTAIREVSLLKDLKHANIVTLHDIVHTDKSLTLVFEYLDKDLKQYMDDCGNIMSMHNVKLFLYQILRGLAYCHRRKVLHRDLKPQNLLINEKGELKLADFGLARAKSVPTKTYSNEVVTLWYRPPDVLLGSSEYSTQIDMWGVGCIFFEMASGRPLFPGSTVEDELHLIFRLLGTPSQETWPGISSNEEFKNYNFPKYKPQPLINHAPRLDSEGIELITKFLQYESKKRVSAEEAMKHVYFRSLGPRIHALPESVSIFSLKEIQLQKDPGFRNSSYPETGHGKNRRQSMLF
Chain of Mitogen-activated protein kinase 1 (Homo sapiens) (P28482 whole entry): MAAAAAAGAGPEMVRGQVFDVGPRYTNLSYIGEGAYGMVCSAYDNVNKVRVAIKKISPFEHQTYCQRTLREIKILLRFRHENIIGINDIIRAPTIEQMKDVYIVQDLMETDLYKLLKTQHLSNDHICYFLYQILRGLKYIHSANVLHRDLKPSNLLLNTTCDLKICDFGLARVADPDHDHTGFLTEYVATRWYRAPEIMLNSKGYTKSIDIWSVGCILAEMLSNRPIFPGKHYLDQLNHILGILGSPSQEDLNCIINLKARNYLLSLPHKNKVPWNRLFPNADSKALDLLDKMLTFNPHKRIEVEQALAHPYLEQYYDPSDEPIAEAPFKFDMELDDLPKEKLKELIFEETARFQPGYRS
Chain of Serine/threonine-protein kinase N1 (Homo sapiens) (Q16512 2-942 limits assumed): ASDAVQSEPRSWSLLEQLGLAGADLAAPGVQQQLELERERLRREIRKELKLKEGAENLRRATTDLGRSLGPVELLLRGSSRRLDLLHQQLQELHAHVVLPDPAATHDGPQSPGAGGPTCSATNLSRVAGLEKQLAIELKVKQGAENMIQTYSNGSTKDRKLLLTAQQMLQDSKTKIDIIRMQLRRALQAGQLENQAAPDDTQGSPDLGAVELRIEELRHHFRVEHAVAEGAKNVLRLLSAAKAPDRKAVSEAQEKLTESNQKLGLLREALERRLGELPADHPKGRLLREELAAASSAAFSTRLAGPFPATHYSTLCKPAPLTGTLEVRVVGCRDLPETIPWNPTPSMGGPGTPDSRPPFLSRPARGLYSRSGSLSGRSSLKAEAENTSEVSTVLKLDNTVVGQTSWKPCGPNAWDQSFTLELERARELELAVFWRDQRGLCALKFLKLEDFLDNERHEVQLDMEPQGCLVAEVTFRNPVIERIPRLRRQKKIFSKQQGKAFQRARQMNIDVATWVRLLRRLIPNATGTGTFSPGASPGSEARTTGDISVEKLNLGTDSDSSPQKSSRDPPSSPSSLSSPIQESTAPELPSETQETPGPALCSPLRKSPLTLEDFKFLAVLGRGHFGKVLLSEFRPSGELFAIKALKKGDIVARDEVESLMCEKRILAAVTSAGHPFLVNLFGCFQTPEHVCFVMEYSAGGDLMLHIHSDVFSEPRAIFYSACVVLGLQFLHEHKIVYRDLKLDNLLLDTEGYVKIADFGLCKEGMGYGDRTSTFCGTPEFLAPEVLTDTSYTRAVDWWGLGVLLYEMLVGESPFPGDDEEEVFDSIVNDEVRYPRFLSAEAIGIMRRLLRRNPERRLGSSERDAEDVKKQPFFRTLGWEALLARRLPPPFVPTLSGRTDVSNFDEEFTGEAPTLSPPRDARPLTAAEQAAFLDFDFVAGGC

Compound | inhibition [1] [%] | inhibition [2] [%] | inhibition [3] [%] | inhibition [4] [%] | inhibition [5] [%] | inhibition [6] [%] | inhibition [7] [%]
CN1CCN(c2ccc(-c3cnc4c(c3)N(Cc3cc(Cl)ccc3Cl)CCN4)cn2)CC1 | < 50 | < 50 | < 50 | < 50 | 94 | < 50 | < 50
CN1CCN(c2ccc(-c3cnc4c(c3)N(Cc3cc(Cl)ccc3C(F)(F)F)CCN4)cn2)CC1 | < 50 | < 50 | < 50 | < 50 | 92 | < 50 | < 50
CN1CCN(c2ccc(-c3cnc4c(c3)N(Cc3c(F)ccc(F)c3Cl)CCN4)cn2)CC1 | < 50 | < 50 | < 50 | < 50 | 92 | < 50 | < 50
O=C(c1ccc(-c2cnc3c(c2)N(Cc2cc(Cl)ccc2C(F)(F)F)CCN3)cc1)N1CCC(N2CCCC2)CC1 |  |  | < 50 |  |  | < 50 | < 50
COC1CCN(C(=O)c2ccc(-c3cnc4c(c3)N(Cc3cc(Cl)ccc3C(F)(F)F)CCN4)cc2)CC1 |  |  | < 50 |  |  | < 50 | < 50
FC(F)(F)c1ccc(Cl)cc1CN1CCNc2ncc(-c3ccnc(N4CCNCC4)c3)cc21 | < 50 | 82 | < 50 | < 50 | 88 | < 50 | < 50
CN1CCN(c2ccc(-c3cnc4c(c3)N(Cc3cc(F)ccc3F)CCN4)cn2)CC1 | < 50 | < 50 | < 50 | < 50 | 96 | < 50 | < 50
O=C(c1ccc(-c2cnc3c(c2)N(Cc2cc(Cl)ccc2C(F)(F)F)CCN3)cc1)N1CCCCC1 |  |  | < 50 |  |  | < 50 | < 50
CC(=O)N1CCN(c2cc(-c3cnc4c(c3)N(Cc3cc(Cl)ccc3C(F)(F)F)CCN4)ccn2)CC1 | < 50 | < 50 | < 50 | < 50 | 90 | < 50 | < 50
O=C(O)c1ccc(-c2cnc3c(c2)N(Cc2cc(Cl)ccc2C(F)(F)F)CCN3)cc1 |  |  | < 50 |  |  | < 50 | < 50
